Assay results reported in ChEMBL document CHEMBL5376013, “Design, synthesis and biological evaluation of novel morpholinopyrimidine-5-carbonitrile derivatives as dual PI3K/mTOR inhibitors” (RSC Med Chem, 2024).

What was measured:
Format in all cases: functional
Details in all cases: read-out: GI
[1] = test system: HL-60; assay: Antitumor activity against human HL-60 cells assessed as growth inhibition at 10 uM relative to control
Method in brief: (§1)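 After drug addition, plates were incubated 48 h at 37 °C under 5% CO2. Adherent cells were fixed with cold TCA (10% final, 60 min, 4 °C) and suspension cells with 16% final TCA. Staining used 0.4% SRB in 1% acetic acid, solubilized in 10 mM trizma, read at A515. Percent growth was calculated from time-zero, control and treated absorbances.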

[2] = test system: RPMI-8226; assay: Antitumor activity against human RPMI-8226 cells assessed as growth inhibition at 10 uM relative to control; method in brief: as §1
[3] = test system: SR; assay: Antitumor activity against human SR cells assessed as growth inhibition at 10 uM relative to control
Method in brief: (§2)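 Drug exposure 48 h at 37 °C, 5% CO2. Adherent cells fixed with cold TCA (10% final), suspension cells with TCA (16% final). Stained with 0.4% SRB in 1% acetic acid, dissolved in 10 mM Tris, A515. Growth relative to time-zero and untreated control.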

[4] = test system: EKVX; assay: Antitumor activity against human EKVX cells assessed as growth inhibition at 10 uM relative to control; method in brief: as §1
[5] = test system: HOP-62; assay: Antitumor activity against human HOP-62 cells assessed as growth inhibition at 10 uM relative to control; method in brief: as §1
[6] = test system: HOP-92; assay: Antitumor activity against human HOP-92 cells assessed as growth inhibition at 10 uM relative to control; method in brief: as §1
[7] = test system: NCI-H226; assay: Antitumor activity against human NCI-H226 cells assessed as growth inhibition at 10 uM relative to control; method in brief: as §1
[8] = test system: NCI-H23; assay: Antitumor activity against human NCI-H23 cells assessed as growth inhibition at 10 uM relative to control; method in brief: as §1
[9] = test system: NCI-H322M; assay: Antitumor activity against human NCI-H322M cells assessed as growth inhibition at 10 uM relative to control; method in brief: as §1
[10] = test system: NCI-H460; assay: Antitumor activity against human NCI-H460 cells assessed as growth inhibition at 10 uM relative to control; method in brief: as §1
[11] = test system: NCI-H522; assay: Antitumor activity against human NCI-H522 cells assessed as growth inhibition at 10 uM relative to control; method in brief: as §1
[12] = test system: COLO 205; assay: Antitumor activity against human COLO 205 cells assessed as growth inhibition at 10 uM relative to control; method in brief: as §1
[13] = test system: HCC 2998; assay: Antitumor activity against human HCC 2998 cells assessed as growth inhibition at 10 uM relative to control; method in brief: as §1
[14] = test system: HCT-116; assay: Antitumor activity against human HCT-116 cells assessed as growth inhibition at 10 uM relative to control; method in brief: as §1
[15] = test system: HT-29; assay: Antitumor activity against human HT-29 cells assessed as growth inhibition at 10 uM relative to control; method in brief: as §1
[16] = test system: KM12; assay: Antitumor activity against human KM12 cells assessed as growth inhibition at 10 uM relative to control; method in brief: as §1
[17] = test system: SW-620; assay: Antitumor activity against human SW-620 cells assessed as growth inhibition at 10 uM relative to control; method in brief: as §2
[18] = test system: SF-268; assay: Antitumor activity against human SF-268 cells assessed as growth inhibition at 10 uM relative to control; method in brief: as §1
[19] = test system: SF-295; assay: Antitumor activity against human SF-295 cells assessed as growth inhibition at 10 uM relative to control; method in brief: as §1
[20] = test system: SF-539; assay: Antitumor activity against human SF-539 cells assessed as growth inhibition at 10 uM relative to control; method in brief: as §1
[21] = test system: SNB-19; assay: Antitumor activity against human SNB-19 cells assessed as growth inhibition at 10 uM relative to control; method in brief: as §2
[22] = test system: SNB-75; assay: Antitumor activity against human SNB-75 cells assessed as growth inhibition at 10 uM relative to control; method in brief: as §2
[23] = test system: U-251; assay: Antitumor activity against human U-251 cells assessed as growth inhibition at 10 uM relative to control; method in brief: as §2
[24] = test system: Malme-3M; assay: Antitumor activity against human Malme-3M cells assessed as growth inhibition at 10 uM relative to control; method in brief: as §1
[25] = test system: M14; assay: Antitumor activity against human M14 cells assessed as growth inhibition at 10 uM relative to control; method in brief: as §1
[26] = test system: MDA-MB-435; assay: Antitumor activity against human MDA-MB-435 cells assessed as growth inhibition at 10 uM relative to control; method in brief: as §1
[27] = test system: SK-MEL-2; assay: Antitumor activity against human SK-MEL-2 cells assessed as growth inhibition at 10 uM relative to control; method in brief: as §1
[28] = test system: SK-MEL-28; assay: Antitumor activity against human SK-MEL-28 cells assessed as growth inhibition at 10 uM relative to control; method in brief: as §2
[29] = test system: SK-MEL-5; assay: Antitumor activity against human SK-MEL-5 cells assessed as growth inhibition at 10 uM relative to control; method in brief: as §2
[30] = test system: UACC-257; assay: Antitumor activity against human UACC-257 cells assessed as growth inhibition at 10 uM relative to control; method in brief: as §2
[31] = test system: UACC-62; assay: Antitumor activity against human UACC-62 cells assessed as growth inhibition at 10 uM relative to control; method in brief: as §2
[32] = test system: IGROV-1; assay: Antitumor activity against human IGROV-1 cells assessed as growth inhibition at 10 uM relative to control; method in brief: as §1
[33] = test system: OVCAR-4; assay: Antitumor activity against human OVCAR-4 cells assessed as growth inhibition at 10 uM relative to control; method in brief: as §1
[34] = test system: OVCAR-5; assay: Antitumor activity against human OVCAR-5 cells assessed as growth inhibition at 10 uM relative to control; method in brief: as §1
[35] = test system: NCI/ADR-RES; assay: Antitumor activity against human NCI-ADR-RES cells assessed as growth inhibition at 10 uM relative to control; method in brief: as §1
[36] = test system: SK-OV-3; assay: Antitumor activity against human SK-OV-3 cells assessed as growth inhibition at 10 uM relative to control; method in brief: as §2
[37] = test system: 786-0; assay: Antitumor activity against human 786-0 cells assessed as growth inhibition at 10 uM relative to control; method in brief: as §1
[38] = test system: A498; assay: Antitumor activity against human A498 cells assessed as growth inhibition at 10 uM relative to control; method in brief: as §1
[39] = test system: CAKI-1; assay: Antitumor activity against human CAKI-1 cells assessed as growth inhibition at 10 uM relative to control; method in brief: as §1
[40] = test system: RXF 393; assay: Antitumor activity against human RXF 393 cells assessed as growth inhibition at 10 uM relative to control; method in brief: as §1
[41] = test system: SN12C; assay: Antitumor activity against human SN12C cells assessed as growth inhibition at 10 uM relative to control; method in brief: as §2
[42] = test system: TK-10; assay: Antitumor activity against human TK-10 cells assessed as growth inhibition at 10 uM relative to control; method in brief: as §2
[43] = test system: UO-31; assay: Antitumor activity against human UO-31 cells assessed as growth inhibition at 10 uM relative to control; method in brief: as §2
[44] = test system: MDA-MB-231; assay: Antitumor activity against human MDA-MB-231 cells assessed as growth inhibition at 10 uM relative to control; method in brief: as §1
[45] = test system: Hs-578T; assay: Antitumor activity against human Hs-578T cells assessed as growth inhibition at 10 uM relative to control; method in brief: as §1
[46] = test system: T47D; assay: Antitumor activity against human T47D cells assessed as growth inhibition at 10 uM relative to control; method in brief: as §2

## N#Cc1c(-c2ccc(Cl)cc2)nc(NN2C(=O)c3ccccc3C2=O)nc1N1CCOCC1
[1]
  inhibition of growth at 10 µM: < 1%
[2]
  inhibition of growth at 10 µM: < 1%
[3]
  inhibition of growth at 10 µM: 16%
[4]
  inhibition of growth at 10 µM: < 1%
[5]
  inhibition of growth at 10 µM: < 1%
[6]
  inhibition of growth at 10 µM: < 1%
[7]
  inhibition of growth at 10 µM: < 1%
[8]
  inhibition of growth at 10 µM: < 1%
[9]
  inhibition of growth at 10 µM: < 1%
[10]
  inhibition of growth at 10 µM: < 1%
[11]
  inhibition of growth at 10 µM: < 1%
[12]
  inhibition of growth at 10 µM: < 1%
[13]
  inhibition of growth at 10 µM: < 1%
[14]
  inhibition of growth at 10 µM: < 1%
[15]
  inhibition of growth at 10 µM: < 1%
[16]
  inhibition of growth at 10 µM: < 1%
[17]
  inhibition of growth at 10 µM: < 1%
[18]
  inhibition of growth at 10 µM: < 1%
[19]
  inhibition of growth at 10 µM: < 1%
[20]
  inhibition of growth at 10 µM: < 1%
[21]
  inhibition of growth at 10 µM: < 1%
[22]
  inhibition of growth at 10 µM: 15.4%
[23]
  inhibition of growth at 10 µM: < 1%
[24]
  inhibition of growth at 10 µM: < 1%
[25]
  inhibition of growth at 10 µM: < 1%
[26]
  inhibition of growth at 10 µM: < 1%
[27]
  inhibition of growth at 10 µM: < 1%
[28]
  inhibition of growth at 10 µM: < 1%
[29]
  inhibition of growth at 10 µM: < 1%
[30]
  inhibition of growth at 10 µM: < 1%
[31]
  inhibition of growth at 10 µM: < 1%
[32]
  inhibition of growth at 10 µM: < 1%
[33]
  inhibition of growth at 10 µM: < 1%
[34]
  inhibition of growth at 10 µM: < 1%
[35]
  inhibition of growth at 10 µM: < 1%
[36]
  inhibition of growth at 10 µM: < 1%
[37]
  inhibition of growth at 10 µM: < 1%
[38]
  inhibition of growth at 10 µM: < 1%
[39]
  inhibition of growth at 10 µM: < 1%
[40]
  inhibition of growth at 10 µM: < 1%
[41]
  inhibition of growth at 10 µM: < 1%
[42]
  inhibition of growth at 10 µM: < 1%
[43]
  inhibition of growth at 10 µM: 15.6%
[44]
  inhibition of growth at 10 µM: < 1%
[45]
  inhibition of growth at 10 µM: < 1%
[46]
  inhibition of growth at 10 µM: < 1%
